{
  "source": "ChEMBL document CHEMBL1149105",
  "about": "“3-(4-phenoxyphenyl)pyrazoles: a novel class of sodium channel blockers” (J Med Chem, 2004)",
  "key": {"[1]": {"molecular_target": "T1, Sodium channel protein type 4 subunit alpha (Homo sapiens, UniProt P35499)", "assay": "Affinity for resting human SkM1 sodium channel expressed in HEK293 cells", "assay_type": "cell-based", "in_short": "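Tonic block was measured by whole-cell patch clamp on hSkM1-expressing HEK-293 cells at room temperature. Cells were held at -120 mV, where all channels are resting, and depolarized to 0 mV. Peak current was compared between control and 3 μM antagonist applied by flow pipes from DMSO stock. The fractional response gave Kr = FR/(1−FR)·[antag], with slope n = 1. Mean ± SEM, n = 3–4.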"}, "[2]": {"molecular_target": "T1, Sodium channel protein type 4 subunit alpha", "assay": "Affinity for inactive human SkM1 sodium channel expressed in HEK293 cells", "assay_type": "cell-based", "in_short": "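Whole-cell voltage clamp at room temperature on HEK-293 cells stably expressing hSkM1, recorded 3–4 days after plating. Cells were held at -120 mV. 10–12 conditioning prepulses (3 s, 10 mV steps) were each followed by a 5 ms test pulse to 0 mV at 1/7 s. Boltzmann V1/2 and k were taken without and with drug (final 0.003–10 μM, ≤0.1% DMSO). Ki came from the modified Bean equation. Mean ± SEM, n = 3–4.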"}, "[3]": {"molecular_target": "T1, Sodium channel protein type 4 subunit alpha", "assay": "Relative affinity for inactivated and resting human SkM1 expressed in HEK293 cells", "assay_type": "cell-based"}, "[4]": {"molecular_target": "T1, Sodium channel protein type 4 subunit alpha", "settings": "HEK293"}},
  "data": [
    {"smiles": "COc1ccc(-c2cc[nH]n2)cc1", "values": [
      {"measurement": "Kr", "setting": "[1]", "value": 710, "unit": "µM"},
      {"measurement": "Ki", "setting": "[2]", "value": 81, "unit": "µM"},
      {"measurement": "Ratio", "setting": "[3]", "value": 9}
    ]},
    {"smiles": "c1ccc(Oc2ccc(-c3cc[nH]n3)cc2)cc1", "values": [
      {"measurement": "Kr", "setting": "[1]", "value": 16, "unit": "µM"},
      {"measurement": "Ki", "setting": "[2]", "value": 0.24, "unit": "µM"},
      {"measurement": "Ratio", "setting": "[3]", "value": 67}
    ]},
    {"smiles": "Nc1nnc(-c2cccc(Cl)c2Cl)c(N)n1", "note": "[LAMOTRIGINE]", "values": [
      {"measurement": "Kr", "setting": "[1]", "value": 1440, "unit": "µM"},
      {"measurement": "Ki", "setting": "[2]", "value": 17, "unit": "µM"},
      {"measurement": "Ratio", "setting": "[3]", "value": 85}
    ]},
    {"smiles": "c1ccc(-c2cc[nH]n2)cc1", "values": [
      {"measurement": "Kr", "setting": "[1]", "value": 1110, "unit": "µM"},
      {"measurement": "Ki", "setting": "[2]", "value": 61, "unit": "µM"},
      {"measurement": "Ratio", "setting": "[3]", "value": 18}
    ]},
    {"smiles": "NC(=O)n1ccc(-c2ccc(Oc3ccc(F)cc3)cc2)n1", "values": [
      {"measurement": "Kr", "setting": "[1]", "value": 6, "unit": "µM"},
      {"measurement": "Ki", "setting": "[2]", "value": 0.031, "unit": "µM"},
      {"measurement": "Ratio", "setting": "[3]", "value": 194}
    ]},
    {"smiles": "NC(=O)n1ccc(-c2ccc(Oc3ccc(F)cc3F)cc2)n1", "values": [
      {"measurement": "Kr", "setting": "[1]", "value": 10, "unit": "µM"},
      {"measurement": "Ki", "setting": "[2]", "value": 0.025, "unit": "µM"},
      {"measurement": "Ratio", "setting": "[3]", "value": 400}
    ]},
    {"smiles": "O=C1NC(=O)C(c2ccccc2)(c2ccccc2)N1", "note": "[PHENYTOIN]", "values": [
      {"measurement": "Kr", "setting": "[1]", "value": 620, "unit": "µM"},
      {"measurement": "Ki", "setting": "[2]", "value": 24, "unit": "µM"},
      {"measurement": "Ratio", "setting": "[3]", "value": 26}
    ]},
    {"smiles": "NC(=O)N/N=C/c1ccc(Oc2ccc(F)cc2)cc1", "values": [
      {"measurement": "Kr", "setting": "[1]", "value": 27, "unit": "µM"},
      {"measurement": "Ki", "setting": "[2]", "value": 0.18, "unit": "µM"},
      {"measurement": "Ratio", "setting": "[3]", "value": 150}
    ]},
    {"smiles": "CN(C)C(=O)n1ccc(-c2ccc(Oc3ccc(F)cc3)cc2)n1", "values": [
      {"measurement": "Kr", "setting": "[1]", "value": 26, "unit": "µM"},
      {"measurement": "Ki", "setting": "[2]", "value": 0.34, "unit": "µM"},
      {"measurement": "Ratio", "setting": "[3]", "value": 76}
    ]},
    {"smiles": "NC(=O)n1ccc(-c2ccc(Oc3ccccc3)cc2)n1", "values": [
      {"measurement": "Kr", "setting": "[1]", "value": 5, "unit": "µM"},
      {"measurement": "Ki", "setting": "[2]", "value": 0.035, "unit": "µM"},
      {"measurement": "Ratio", "setting": "[3]", "value": 143}
    ]},
    {"smiles": "NC(=O)n1ccc(-c2ccc(Oc3ccc([N+](=O)[O-])cc3)cc2)n1", "values": [
      {"measurement": "Kr", "setting": "[1]", "value": 7, "unit": "µM"},
      {"measurement": "Ki", "setting": "[2]", "value": 0.031, "unit": "µM"},
      {"measurement": "Ratio", "setting": "[3]", "value": 226}
    ]},
    {"smiles": "Fc1ccc(Oc2ccc(-c3cc[nH]n3)cc2)cc1", "values": [
      {"measurement": "Kr", "setting": "[1]", "value": 17, "unit": "µM"},
      {"measurement": "Ki", "setting": "[2]", "value": 0.2, "unit": "µM"},
      {"measurement": "Ratio", "setting": "[3]", "value": 85}
    ]},
    {"smiles": "NC(=O)N1c2ccccc2C=Cc2ccccc21", "note": "[CARBAMAZEPINE]", "values": [
      {"measurement": "Ki", "setting": "[2]", "value": 52, "unit": "µM"},
      {"measurement": "Kr", "setting": "[4]", "value": 720, "unit": "µM"},
      {"measurement": "Ratio", "setting": "[3]", "value": 14}
    ]},
    {"smiles": "Cn1ccc(-c2ccc(Oc3ccc(F)cc3)cc2)n1", "values": [
      {"measurement": "Kr", "setting": "[1]", "value": 21, "unit": "µM"},
      {"measurement": "Ki", "setting": "[2]", "value": 0.69, "unit": "µM"},
      {"measurement": "Ratio", "setting": "[3]", "value": 30}
    ]},
    {"smiles": "CNC(=O)n1ccc(-c2ccc(Oc3ccc(F)cc3)cc2)n1", "values": [
      {"measurement": "Kr", "setting": "[1]", "value": 21, "unit": "µM"},
      {"measurement": "Ki", "setting": "[2]", "value": 0.15, "unit": "µM"},
      {"measurement": "Ratio", "setting": "[3]", "value": 140}
    ]}
  ]
}
